Measurements gathered from unrelated publications.
Target: Serine/threonine-protein kinase D1 (PRKD1, Homo sapiens, UniProt Q15139)

SMILES	read-out	action	method	concentration	endpoint	value
Cc1nc(Cc2cccc(C(F)(F)F)c2)sc1-c1ccc(C(N)=O)nc1	cell-free assay		competition with immobilised ligand	1 µM	remaining binding	93%
CC(C)(O)[C@H]1CC[C@H](Nc2ccc3ncc(-c4cccc(C(F)(F)F)c4)n3n2)CC1	enzyme activity	inhibitor		1 µM	remaining activity	99.5%
CN(c1ncccc1CNc1nc(Nc2ccc3c(c2)CC(=O)N3)ncc1C(F)(F)F)S(C)(=O)=O	enzyme activity	inhibitor		1 µM	inhibition	49%
Cn1cncc1C1=CN(c2ncnc3[nH]cnc23)CCS1	enzyme activity	inhibitor	radiometric	50 nM	inhibition	21.3%
O=C1Nc2ccc(Cl)cc2C1=Cc1cc(Cl)c(O)c(Cl)c1	cell-free assay			0.5 µM	remaining signal	91.5%
CCCCNc1ncc2c(-c3ccc(F)cc3)nn(C[C@H]3CC[C@H](N)CC3)c2n1	target engagement in cells	inhibitor	chemoproteomics	20 mM	inhibition	25%
O=C(NC[C@@H]1[C@H]2CN(C(=O)OCc3cc(C(F)(F)F)cc(C(F)(F)F)c3)C[C@@H]12)c1ccc2[nH]nnc2c1	cell-free assay		competition with immobilised ligand	1 µM	remaining binding	100%
Cc1cc(NC(=O)c2cccc3cc(-c4cccc5[nH]nc(N)c45)ccc23)ccc1F	enzyme activity	inhibitor		0.1 µM	activity vs control	76%
Cc1c(C(=O)O)cc(-c2ccc(C3CCNCC3)cc2)c2ccc(-c3ccc(C(F)(F)F)cc3)cc12	binding		competition with immobilised ligand	1 µM	remaining binding	100%
COc1cc(/C=C/C(=O)CC(=O)/C=C/c2ccc(O)c(OC)c2)ccc1O	enzyme activity	inhibitor		1 µM	activity vs control	79%
COc1cc2ncnc(Nc3ccc(Oc4ccccc4)c(C)c3C)c2cc1OC	enzyme activity	inhibitor		1 µM	inhibition	-3%
N#CCCc1ccc2c(c1)-c1[nH]c3ccc([N+](=O)[O-])cc3c1CC(=O)N2	cell-free assay			0.5 µM	remaining signal	87.5%
CC(C)(C)C(=O)c1sc(NC2CCCCC2)nc1N	enzyme activity	inhibitor		10 µM	remaining activity	85%
O=C(N[C@H]1CCCCC/C=C\C2C[C@@]2(C(=O)O)NC(=O)[C@@H]2C[C@@H](Oc3ccncc3)CN2C1=O)OC1CCCC1 (stereo partly shown)	binding		competition with immobilised ligand	1 µM	remaining binding	96%
Cc1cnc(NC2CCOCC2)nc1-n1cnc(C(=O)NC(CN)c2cc(F)cc(Cl)c2)c1 (stereo not shown)	enzyme activity	inhibitor	radiometric	1 µM	remaining activity	0%
CC(=O)N1CCC(c2ccc(C(=O)NC3=NCCN3)cc2C(F)(F)F)CC1	cell-free assay		competition with immobilised ligand	1 µM	remaining binding	100%
O=C1NC(=O)c2cc(Nc3ccc(F)cc3)c(Nc3ccc(F)cc3)cc21	cell-free assay			0.5 µM	remaining signal	92.2%

SMILES	read-out	action	method	concentration	endpoint	value
CNc1cccc2cc(C(=O)Nc3ccc(C(=O)O)cc3)c(=O)[nH]c12	enzyme activity	inhibitor		10 µM	inhibition	-3.9%
CCCOc1ccc(OC)c(F)c1C(=O)c1ccc(C(=O)N[C@@H]2CNC[C@H]2NC(=O)c2ccc3[nH]ncc3c2)cc1	enzyme activity	inhibitor		10 µM	remaining activity	53%
CC(C)(C)c1nc2c(s1)c1nc(N)ncc1c1ccc(NS(=O)(=O)c3c(F)cccc3F)c(F)c12	enzyme activity	inhibitor	radiometric	1 µM	remaining activity	93%
C[C@@H]1CCN(C(=O)CC#N)C[C@@H]1N(C)c1ncnc2[nH]ccc12	cell-free assay	inhibitor		0.5 µM	remaining signal	97.3%
Nc1ncnc2occ(-c3ccc(NC(=O)Nc4cc(C(F)(F)F)ccc4F)cc3)c12	cell-free assay	inhibitor		20 µM	remaining signal	30%
Cc1nccc(COC(=O)N2C[C@@H]3[C@@H](CNC(=O)c4ccc5[nH]nnc5c4)[C@@H]3C2)n1	cell-free assay		competition with immobilised ligand	1 µM	remaining binding	100%
Cn1cnc(Br)c1C1=CN(c2ncnc3[nH]cnc23)CCS1	enzyme activity	inhibitor	radiometric	50 nM	inhibition	21.4%
Cc1c(NC(=O)c2cc(C(N)=O)nc3cc(F)ccc23)c(C(F)(F)F)nn1Cc1ccc(C(C)(C)C)cc1	cell-free assay		competition with immobilised ligand	1 µM	remaining binding	100%
FC(F)(F)Oc1cccc(-c2cnc3ccc(-c4ccncc4)nn23)c1	enzyme activity	inhibitor	radiometric	1 µM	activity vs control	106%
Oc1cccc(-c2nc(N3CCOCC3)c3oc4ncccc4c3n2)c1	enzyme activity	inhibitor		10 µM	remaining activity	120%
CNC(=O)c1cc(Oc2ccc(NC(=O)Nc3ccc(Cl)c(C(F)(F)F)c3)cc2)ccn1	enzyme activity	inhibitor		0.3 µM	inhibition	8%
CCCS(=O)(=O)Nc1ccc(F)c(C(=O)c2c[nH]c3ncc(-c4ccc(Cl)cc4)cc23)c1F	enzyme activity	inhibitor		1 µM	inhibition	< 10%
CC(C)CC(=O)N1CCc2nc(-c3ccc(Br)cc3)nc(N(C)Cc3ccccc3)c2C1	cell-free assay		competition with immobilised ligand	0.1 µM	remaining binding	87%
Cc1ccc(Nc2nccc(N(C)c3ccc4c(C)n(C)nc4c3)n2)cc1S(N)(=O)=O	enzyme activity	inhibitor		0.3 µM	inhibition	9%
O=C(Nc1cnn(-c2csc(C(=O)NC3COC3)c2)c1)Nc1ccccc1Cl	enzyme activity	inhibitor		5 µM	remaining activity	114%
COc1cc(Cl)c(C(=O)N[C@@H](CN[C@H]2CC[C@@H](N)CC2)Cc2ccc(C#N)cc2)cc1-c1ccc(CN[C@H](C)c2ccc(C)cc2)o1	enzyme activity	inhibitor		1 µM	remaining activity	99%
Nc1nc(NC2CCCCC2)sc1C(=O)c1ccccc1	enzyme activity	inhibitor		10 µM	remaining activity	35%
